Data as given in ChEMBL document CHEMBL1641515, “Inhibition of secreted phospholipases A₂ by 2-oxoamides based on α-amino acids: Synthesis, in vitro evaluation and molecular docking calculations” (Bioorg Med Chem, 2011).

Assays:
[1] = biological target: T1, Phospholipase A2, membrane associated (Homo sapiens, UniProt P14555); test: Inhibition of human group 2A sPLA2 by fluorescence assay
T1 sequence (P14555 whole entry): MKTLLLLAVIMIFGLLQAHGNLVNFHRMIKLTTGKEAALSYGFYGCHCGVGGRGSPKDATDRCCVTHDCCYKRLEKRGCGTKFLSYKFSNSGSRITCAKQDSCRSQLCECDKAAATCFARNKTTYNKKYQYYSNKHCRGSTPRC
In short: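 Continuous fluorimetric assay with recombinant human GIIA sPLA2 (6 ng/well) on pyrPG vesicles, pH 8.0 Tris buffer with Ca2+, KCl and BSA. Readout at ex 342/em 395 nm, initial slopes. […] Nonlinear variable-slope sigmoidal fit gives IC50; mean of duplicate or triplicate analyses with SD.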

Phospholipase A2 group V [2] = biological target: T2, Phospholipase A2 group V (Homo sapiens, UniProt P39877); test: Inhibition of human group 5 sPLA2 by fluorescence assay
T2 sequence (P39877 whole entry): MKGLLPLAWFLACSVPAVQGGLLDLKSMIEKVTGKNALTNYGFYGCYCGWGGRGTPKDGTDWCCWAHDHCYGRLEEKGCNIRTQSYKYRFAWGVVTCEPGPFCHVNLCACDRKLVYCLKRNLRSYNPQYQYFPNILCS
In short: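 Recombinant human GV sPLA2 (12.5 ng/well) with pyrPG vesicle substrate in Tris-HCl pH 8.0, KCl, CaCl2 and BSA. Monitored by fluorescence (342/395 nm), using initial slopes. […] IC50 by variable-slope sigmoidal regression on log concentration; duplicate or triplicate runs, mean with SD.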

[3] = biological target: T3, Group 10 secretory phospholipase A2 (Homo sapiens) (UniProt O15496); test: Inhibition of human group 10 sPLA2 at […] by fluorescence assay
T3 sequence (whole entry): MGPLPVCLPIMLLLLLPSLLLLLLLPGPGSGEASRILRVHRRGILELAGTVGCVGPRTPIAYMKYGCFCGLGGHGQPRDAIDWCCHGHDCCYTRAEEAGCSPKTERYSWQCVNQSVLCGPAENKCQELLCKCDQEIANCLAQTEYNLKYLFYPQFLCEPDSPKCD

[4] = biological target: T4, Phospholipase A2, membrane associated (Mus musculus, UniProt P31482); test: Inhibition of mouse group 2A sPLA2 by fluorescence assay
T4 sequence (P31482 whole entry): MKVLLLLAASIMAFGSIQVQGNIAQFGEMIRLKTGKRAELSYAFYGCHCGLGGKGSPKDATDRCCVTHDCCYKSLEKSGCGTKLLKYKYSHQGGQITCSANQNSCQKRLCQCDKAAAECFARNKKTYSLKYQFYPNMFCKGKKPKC

Phospholipase A2 group V [5] = biological target: T5, Phospholipase A2 group V (Mus musculus, UniProt P97391); test: Inhibition of mouse group 5 sPLA2 by fluorescence assay
T5 sequence (P97391 whole entry): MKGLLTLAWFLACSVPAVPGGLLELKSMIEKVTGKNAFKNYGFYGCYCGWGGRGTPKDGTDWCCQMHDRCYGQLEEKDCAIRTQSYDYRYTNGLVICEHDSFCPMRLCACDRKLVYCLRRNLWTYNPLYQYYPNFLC

[6] = biological target: T6, Group 10 secretory phospholipase A2 (Mus musculus) (UniProt Q9QXX3); test: Inhibition of mouse group 10 sPLA2 by fluorescence assay; settings: concentration not given here
T6 sequence (whole entry): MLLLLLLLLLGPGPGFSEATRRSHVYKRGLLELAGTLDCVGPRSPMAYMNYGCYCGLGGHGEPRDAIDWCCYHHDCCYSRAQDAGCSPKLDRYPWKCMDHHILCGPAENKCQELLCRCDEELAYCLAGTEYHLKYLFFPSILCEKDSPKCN
In short: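 Mouse GX sPLA2, recombinant, 10.7 ng per well, in 50 mM Tris-HCl pH 8.0 with 50 mM KCl, 1 mM CaCl2 and BSA. Started with pyrPG vesicles and read at ex 342/em 395 nm. Percent inhibition from initial fluorescence slopes at five concentrations. IC50 from a variable-slope sigmoidal dose-response fit.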

[7] = biological target: T7, Group 10 secretory phospholipase A2 (Homo sapiens, UniProt O15496); test: Inhibition of human group 10 sPLA2 by fluorescence assay
T7 sequence (O15496 whole entry): T3 sequence (whole entry)

[8] = biological target: T8, Phospholipase A2 group V (Homo sapiens) (UniProt P39877); test: Inhibition of human group 5 sPLA2 at […] by fluorescence assay
T8 sequence (whole entry): T2 sequence (P39877 whole entry)

[9] = biological target: T9, Phospholipase A2, membrane associated (Homo sapiens) (UniProt P14555); test: Inhibition of human group 2A sPLA2 at […] by fluorescence assay
T9 sequence (whole entry): T1 sequence (P14555 whole entry)

SMILES | IC50 [1] [nM] | IC50 (Phospholipase A2 group V [2]) [nM] | inhibition [3] [%] | IC50 [4] [nM] | IC50 (Phospholipase A2 group V [5]) [nM] | inhibition [6] [%] | IC50 [7] [nM] | inhibition [8] [%] | inhibition [9] [%]
CCCCCCCCCCCCCCC(=O)C(=O)N[C@@H](CC(C)C)C(=O)O | 300 | 440 | 50 | 180 | 2600 | 58 |  |  | 
CCCCCCCCCCCCCCC(=O)C(=O)N[C@H](CC(C)C)C(=O)O | 1750 | 1500 |  |  |  |  | > 1660 |  | 
CCCCCCCCCCCCCCC(=O)C(=O)NCC(=O)O | 4200 |  | 23 |  |  |  |  | 43 | 
CCCCCCCCCCCCCCC(=O)C(=O)NCCC(=O)O | 5600 |  | 18 |  |  |  |  | 47 | 
CCCCCCCCCCCCCCC(=O)C(=O)N[C@@H](Cc1ccccc1)C(=O)O | > 1660 | > 1660 |  |  |  |  | > 1660 |  | 
CCCCCCCCCCCCCCC(=O)C(=O)NCCCCC(=O)O | 11700 |  | 7 |  |  |  |  | 49 | 
CCCCCCCCCCCCCCC(=O)C(=O)NCC(=O)OC |  |  | 22 |  |  |  |  | 9 | 3
CCCCCCCCCCCCCCCC(=O)N[C@@H](CC(C)C)C(=O)O | > 1660 | > 1660 |  |  |  |  |  |  | 
